CAL PDZ FP-1 – CAL PDZ (human) peptide binding inhibition | Q9HD26 | purified CAL PDZ, TMR-peptide fluorescence polarization, 1 h | inhibition, % at 24.9 µM | 300,000 compounds, 0.92% hits | AID 602252;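 active = mean inhibition of at least 30% with at least half of replicates also reaching 30%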;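 note: 0% = DMSO neutral control and 100% = excess unlabeled competitor peptide PRC23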
SR-BI uptake up – activators of SR-BI mediated HDL lipid uptake; 320,000 compounds, 0.096% hits; AID 504775; CHO ldlA[mSR-BI] cells, DiI-HDL uptake fluorescence, 3 h; 100 = double the neutral-control signal; activation, % at 12.5 µM;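 active = mean replicate activation of at least 60% and every replicate at or above 60%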;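 note: 0% = median plate neutral-control signal and 100% = twice that signal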
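Assay system: LDL receptor-deficient CHO ldlA cells overexpressing murine SR-BI / Medium: BSA-supplemented, HEPES-buffered Ham's F12, pH 7.4 / Probe or stimulus: DiI-labelled HDL at 10 µg/mL final / Timing: compound with DiI-HDL co-incubation, 3 h at 37 °C / Technique: bottom-read cell fluorescence after medium removal, ex 550/em 595 nm / Measure: HDL uptake via cellular fluorescence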
ARNT-TACC3 inh – disrupts binding between human ARNT and TACC3; Q9Y6A5; AlphaScreen His-ARNT PAS-B/GST-TACC3 binding, luminescence; TACC3 fragment carries E629A point mutation; inhibition, % at 9.99 µM; 390,000 compounds, 0.66% hits; AID 623870;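 active = mean inhibition of replicates at least 50% and at least half of replicates each reaching 50%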;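 note: 0% = complete ARNT plus TACC3 wells and 100% = ARNT alone without TACC3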
SR-BI HDL uptake – inhibitors of mouse SR-BI mediated HDL lipid uptake; Q61009; ldlA[mSR-BI] CHO cells, DiI-HDL uptake fluorescence, 3 h; inhibition, % at 12.5 µM; 320,000 compounds, 0.96% hits; AID 488896;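 active = mean replicate inhibition of at least 70% and a set share of replicates each scoring 70 or more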;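 note: 0% = median of neutral control wells and 100% = median of positive control wells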
Target sequence (Q61009 whole entry, looked up): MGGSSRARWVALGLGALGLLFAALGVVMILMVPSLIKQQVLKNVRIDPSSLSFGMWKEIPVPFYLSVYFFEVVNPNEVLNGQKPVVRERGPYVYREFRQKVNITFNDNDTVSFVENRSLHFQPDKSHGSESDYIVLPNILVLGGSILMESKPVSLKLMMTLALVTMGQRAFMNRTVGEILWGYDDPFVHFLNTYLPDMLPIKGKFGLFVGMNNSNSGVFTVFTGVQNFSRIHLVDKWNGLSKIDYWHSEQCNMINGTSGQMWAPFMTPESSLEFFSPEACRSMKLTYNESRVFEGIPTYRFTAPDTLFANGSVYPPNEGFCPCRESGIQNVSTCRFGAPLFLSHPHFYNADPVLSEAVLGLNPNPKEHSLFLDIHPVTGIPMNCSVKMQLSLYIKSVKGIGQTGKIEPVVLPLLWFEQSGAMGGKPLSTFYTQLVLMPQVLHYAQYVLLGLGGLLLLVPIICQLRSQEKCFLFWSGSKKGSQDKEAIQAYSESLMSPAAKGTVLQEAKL
miR-122 sensor – inhibitors of miR-122 in Huh7 cells; Huh7 miR-122 Renilla luciferase sensor, 48 h; neutral wells = 0, positive control = 100; activation (reporter increase), % at 12.5 µM; 340,000 compounds, 0.3% hits;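 active = mean replicate activation score at least 90 and every replicate individually at or above 90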;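 note: higher luciferase means less miR-122 activity so hits act as miR-122 inhibitors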
CAL PDZ FP-2 – blocks peptide binding to human CAL PDZ domain; Q9HD26; purified CAL PDZ, TMR-peptide fluorescence polarization, 1 h; inhibition, % at 20 µM; 330,000 compounds, 0.02% hits;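 active = highest replicate inhibition of at least 40%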;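 note: plate controls were DMSO neutral control wells for no effect and unlabeled competitor peptide control wells for full effect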
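Material – purified CerCALP PDZ construct · Detection – FP readout, S and P plane fluorescence · Measure – percent inhibition from loss of millipolarization · Controls – unlabelled peptide for full inhibition, DMSO wells as neutral · Probe or stimulus – TMR-labelled reporter peptide T*-PRC34 bound in PDZ groove · Times – 1 h at RT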
Active calls of the source: *; x = no result given; + = active, no number; [ ] = dose if it differs, or a comment. Shown are actives, neighbours in structure and some others; about 2.1% of the full set was active somewhere.

SMILES	CAL PDZ FP-1	SR-BI uptake up	ARNT-TACC3 inh	SR-BI HDL uptake	miR-122 sensor	CAL PDZ FP-2
COc1ccccc1OCC(=O)N1CCCC(Nc2cccc(F)c2)C1 (stereo not drawn)	x	12	-13	-12	x	-1
CC(CC(=O)O)CC(=O)Nc1nncs1 (stereo not drawn)	53*	17	-6	-17	-3	1
Cc1cc(C(=O)Nc2cccc3c2O[C@H](CN(C)C(=O)Nc2ccc(F)cc2)[C@H](C)CN([C@H](C)CO)C3=O)n(C)n1	x	x	-6	x	-9[16.7 µM]	x
Cc1ccc(NC(=O)CCCOc2ccccc2)cc1S(=O)(=O)N1CCOCC1	x	-24	2	24	-3	-1
CN(C)CCCNC(=O)C[C@@H]1CC[C@H](NS(=O)(=O)c2ccccc2)[C@H](CO)O1	x	x	-9	x	x	x
Fc1ccc(-c2cc3nc(-c4ccccc4)cc(N4CCOCC4)n3n2)cc1	-3	-73	1	73*	0	-2
NS(=O)(=O)c1ccc(CNC(=O)/C=C/c2cccc(Cl)c2)cc1	13	x	-9	x	-12	0
O=C(N/N=C/c1cn(-c2ccccc2)nc1-c1ccc(F)cc1)c1ccc2c(c1)OCO2	-6	-74	-15	74*	0	-2
COc1ccc(S(=O)(=O)N(C)C[C@@H]2Oc3ccc(NC(=O)Nc4ccc5c(c4)OCO5)cc3C(=O)N([C@H](C)CO)C[C@@H]2C)cc1	x	x	3	x	-7[16.7 µM]	x
O=C(C[C@@H]1C=C[C@H](NC(=O)Nc2cc(F)ccc2F)[C@@H](CO)O1)NCc1ccccn1	x	x	-11	x	x	x
CNC[C@H]1Oc2ncc(C#CC3(O)CCCC3)cc2C(=O)N([C@H](C)CO)C[C@H]1C	x	x	20	x	19[16.7 µM]	x
CCOc1ccc(NC(=O)NNC(=O)c2cc3ccccc3cc2O)cc1	0	-81	3	81*	1	-1
CCOC(=O)C1CCN(c2ccc(Cl)nn2)CC1	-1	x	0	x	x	-2
COc1ccccc1C(=O)Nc1ccc(C(=O)O)cc1	7	11	14	-11	4	x
Nn1c(Cc2ccccc2)nnc1Cc1ccccc1	54*	18	1	-18	-10	1
CC(Sc1nnnn1C)C(=O)Nc1ccc2c(c1)OCCO2 (stereo not drawn)	44*	17	1	-17	x	-1
C#CCOCCOCCOCCNc1nc(N2CCN(C(=O)C(Cc3cc4ccccc4[nH]3)n3cc(C(N)C(C)CC)nn3)CC2)nc(N2CCN(C(=O)C(Cc3cc4ccccc4[nH]3)n3cc(C(N)C(C)CC)nn3)CC2)n1 (stereo not drawn)	7	67*	-7	-67	x	0
CCCc1sc(N/N=C/c2ccccn2)nc1-c1ccc(Br)cc1	-1	-72	33*	72*	11	-2
COc1ccc(CNC(=O)COC(=O)c2ccc3ncsc3c2)cc1OC	-6	3	0	-3	x	-1
O=C(N/N=C/c1ccccc1O)C(=O)Nc1ccccn1	-5	-88	48*	88*	x	0
O=C(CSc1nc2c(sc3ccccc32)c(=O)n1Cc1ccccc1)NCC1CCCO1 (stereo not drawn)	4	14	1	-14	x	89*
CCCNC(=O)CCc1c(C)nc2nc(-c3cc(OC)cc(OC)c3)nn2c1C	46*	-35	-4	35	-6	-1
COc1ccc(S(=O)(=O)Nc2ccc3c(c2)C(=O)N([C@@H](C)CO)C[C@@H](C)[C@@H](CN(C)Cc2ccc(C(F)(F)F)cc2)O3)cc1	x	x	-2	x	-13[16.7 µM]	x
CO[C@@H]1CN(C)C(=O)c2ccc(NC(=O)c3cc(C)on3)cc2OC[C@H](C)N(CC2CC2)C[C@@H]1C	x	x	-3	x	x	x
CCCC(O)(c1ccc(OC)cc1)C(CN1CCOCC1)c1ccc(Cl)cc1 (stereo not drawn)	5	7	-6	-7	2	-3
SMILES	CAL PDZ FP-1	SR-BI uptake up	ARNT-TACC3 inh	SR-BI HDL uptake	miR-122 sensor	CAL PDZ FP-2
COc1ccccc1NC(=O)N[C@H]1CC[C@H](CCNC(=O)Cc2ccccn2)O[C@H]1CO	x	x	4	x	x	x
N=C1/C(=C\c2ccc(-c3ccc(C(=O)O)cc3)o2)C(=O)N=C2SC=C(c3ccccc3)N12	78*	-10	-5	10	-7	12
CCCN1C[C@@H](C)[C@@H](OC)CN(C)C(=O)c2cc(NC(=O)Nc3ccccc3F)ccc2OC[C@H]1C	x	x	-5	x	x	x
CN1CCN(C(=O)C[C@H]2CC[C@H]3[C@@H](COC[C@@H](O)CN3S(=O)(=O)c3cccc(Cl)c3)O2)CC1	x	x	-4	x	2[16.7 µM]	x
Cc1cccc(-c2nn(-c3ccccc3)cc2C(=O)Nc2cccc(S(=O)(=O)NC3=NCCC3)c2)c1	-4	-37	5	37	152*	-5
Cc1cc(C)cc(NC(=O)CSc2ccc(-c3ccccn3)nn2)c1	-1	-52	11	52	3	-3
CCOCc1nnc(NS(C)(=O)=O)s1	x	8	-4	-8	268*	1
COc1ccc(S(=O)(=O)Nc2cccc3c2O[C@H](CN(C)Cc2ccc(Cl)c(Cl)c2)[C@H](C)CN([C@@H](C)CO)C3=O)cc1	x	x	x	x	2[16.7 µM]	x
C/C(CCc1oc2ccccc2c1-c1ccc(C)o1)=N/O	x	-33	-9	33	-9	-1
O=C1COc2ccccc2CN1	+	x	-5	x	-2	-1
CCCCn1cnc2c(sc3nc4c(cc32)CSC(C)(C)C4)c1=O	0	-29	-4	29	-4	-2
O=C(C[n+]1ccccc1)N/N=C/c1ccccc1F	7	30	x	-30	-3	0
COc1ccc(NC(=O)CCC(=O)N(Cc2ccc(OC)c(OC)c2)c2nccs2)c(OC)c1	-8	-30	6	30	-4	-5
CCOC(=O)Nc1ccc2c(c1)C(=NNC(N)=S)c1ccccc1-2	x	-83	x	83*	23	-5
Cc1occc1C(=O)N/N=C/C1=C(N2CCOCC2)C(=C\c2ccc(Cl)cc2)/CC1	0	x	-3	x	x	-2
CCc1c(C(=O)Nc2cc(C)cc(C)c2)[nH]c(C)c1C(C)=O	-2	-77	-4	77*	121*	-3
O=C(NNC(=O)c1ccc(NC(=O)c2ccccc2)cc1)c1ccc(F)cc1	48*	-12	-10	12	-3	-1
CO[C@H]1CN(C)C(=O)c2ccc(NC(C)=O)cc2OC[C@H](C)N(C(=O)c2ccncc2)C[C@@H]1C	x	x	-3	x	27[16.7 µM]	x

Screening results from PubChem.
